This note sets out measurements from PubChem BioAssay AID492951 (Molecular Libraries Program, Specialized Chemistry Center, …, 2010).

Calls of active or inactive are those of the source.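 Rule for the calls: active = inhibition above 10%; inactive = the rest.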

Sequence of Hexokinase-4 (Homo sapiens) (P35557 whole entry, looked up): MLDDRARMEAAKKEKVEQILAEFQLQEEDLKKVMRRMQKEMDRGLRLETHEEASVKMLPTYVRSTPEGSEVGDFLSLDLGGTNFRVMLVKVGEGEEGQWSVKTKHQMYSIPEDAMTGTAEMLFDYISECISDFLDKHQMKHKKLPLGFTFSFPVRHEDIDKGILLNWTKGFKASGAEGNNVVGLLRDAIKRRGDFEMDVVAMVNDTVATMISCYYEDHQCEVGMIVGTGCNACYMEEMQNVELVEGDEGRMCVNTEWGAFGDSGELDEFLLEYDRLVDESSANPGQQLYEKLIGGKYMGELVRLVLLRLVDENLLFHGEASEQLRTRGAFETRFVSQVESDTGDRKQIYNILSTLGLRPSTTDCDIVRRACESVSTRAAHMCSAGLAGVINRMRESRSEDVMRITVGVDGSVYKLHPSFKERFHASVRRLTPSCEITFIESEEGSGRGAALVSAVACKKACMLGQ

This experiment addresses Hexokinase-4 (Homo sapiens) (UniProt P35557). The experiment in a line: human glucokinase inhibition, counter-screen for TbHK1 inhibitor project, biochemical, recombinant hGlck (AID 492951). Conditions: G6PDH-coupled NADH absorbance 340 nm, at 10 µM; hits give high values. The essentials: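 Test system: purified recombinant human glucokinase (HK4) with G6PDH coupling enzyme / Reagent: 20 mM glucose as reaction starter, plus 1 mM ATP / Timing: 10 min room-temperature compound-enzyme preincubation before glucose addition / Measured by: A340 of NADH / Repeats: three replicates per compound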
(A counterscreen serves to expose hits that act by an unwanted route or on another target.)
By inhibition is commonly meant the relative decrease from the control value, in per cent. Regarding `O=C(Nc1ccccc1)c1cc(F)ccc1S`, the inhibition is 3.6% (inactive).

`COc1ccc(C(=O)NC(C(=O)O)c2ccccc2)cc1` (stereo not drawn): the result was inactive. In the case of `COc1ccc(C(=O)Nc2cc(Cl)ccc2C(N)=O)cc1`, the inhibition is 17.9% (active).

For the molecule `O=C(Cn1sc2ccccc2c1=O)Nc1ccccc1Br`, the inhibition is 9% (inactive). The same measure, in the same setting: the value for `O=c1c2cccnc2sn1-c1ccccc1` was 91.5% (active). For the molecule `O=C(Nc1cc(Cl)ccc1C(=O)O)c1ccc(Cc2ccccc2)cc1`, the outcome was inactive. As for `COc1cccc(-n2sc3ccccc3c2=O)c1`, the inhibition is 49.9% (active). Still for that read-out and setting: the same measure for `O=C(Cn1sc2ccccc2c1=O)Nc1cccc(F)c1`: 14.3% (active); for `O=C(Cn1sc2ccccc2c1=O)Nc1ccc(F)cc1`: 1.7% (inactive); for `COc1ccc2sn(-c3ccccc3)c(=O)c2c1`: 13.6% (active).

For `O=c1c2cc(F)ccc2sn1-c1ccccc1`, the inhibition was 50.1% (active). Regarding `CCc1ccc(C(=O)Nc2cc(Cl)ccc2C(=O)OC)cc1`, the inhibition was 14.5% (active). On to `OB1OCc2cc(C(F)(F)F)ccc21`, for which the outcome was inactive. Consider `CC(C)(C)c1ccc(C(=O)Nc2cc(Cl)c(Br)cc2C(=O)O)cc1`, for which the inhibition is 11.9% (active).

Regarding `O=C(Cn1sc2ccccc2c1=O)Nc1ccccc1I`, the inhibition was 14.5% (active). As for `O=C(Nc1cc(Cl)ccc1C(=O)O)c1ccsc1`, the outcome was inactive.

As to `O=C(Cn1sc2ccccc2c1=O)N1CCOCC1`, the outcome was inactive. `COc1ccc(NC(=O)Nc2ccccc2C(=O)O)cc1`: the inhibition is 5.1% (inactive). As for `COc1cccc(CC(=O)Nc2cc(Cl)ccc2C(=O)O)c1`, the result was inactive. `O=c1c2ccccc2sn1-c1cccc(F)c1`: the inhibition was 28.2% (active). Still for that read-out and setting: the value for `COc1cccc(NC(=O)Cn2sc3ccccc3c2=O)c1` was 2.9% (inactive). On the same count and under the same terms, the value for `COc1ccc(C(=O)Nc2cc(Cl)ccc2S(N)(=O)=O)cc1` was 11.1% (active); that for `Cc1ccc(NC(=O)Cn2sc3ccccc3c2=O)cc1` was 2.1% (inactive). Same read-out and setting: the value for `O=C(Cn1sc2ccccc2c1=O)Nc1ccccc1C(F)(F)F` was 11.1% (active). On to `O=C(Nc1cc(Cl)ccc1C(=O)O)c1ccccc1`, for which the result was inactive. As to `COc1ccc(C(=O)Nc2cc(Cl)c(C)cc2C(=O)O)cc1`, the inhibition was 17.6% (active). Regarding `COc1ccc(-c2nc3c(Cl)c(Cl)ccc3c(=O)o2)cc1`, the inhibition was 9.2% (inactive). The same measure, in the same setting: the same measure for `CN(C)S(=O)(=O)c1cccc(-n2sc3ccccc3c2=O)c1`: 22.1% (active); for `CC(C)Cc1ccc(C(=O)Nc2cc(Cl)ccc2C(=O)O)cc1`: 19.5% (active). `Cc1cccc(C(=O)Nc2cc(Cl)ccc2C(=O)O)c1`: the outcome was inactive.

Turning to `CN(C)c1ccc(NC(=O)Cn2sc3ccccc3c2=O)cc1`, the inhibition was 14.1% (active). Same read-out and setting: the same measure for `COc1ccc(C(=O)Nc2ccccc2C(=O)O)cc1Cl`: 11.9% (active); for `COc1ccccc1NC(=O)Cn1sc2ccccc2c1=O`: 8.4% (inactive).

Turning to `COc1ccc(C(=O)Nc2cc(F)cc(F)c2O)cc1`, the outcome was inactive. Still for that read-out and setting: the same measure for `COc1ccc(C(=O)Nc2cc(Cl)ccc2[N+](=O)[O-])cc1`: “inactive”; for `COc1ccc(C(=O)Nc2cc(C)ccc2C(=O)O)cc1`: “inactive”. Still for that read-out and setting: the same measure for `CCOC(=O)Cn1sc2ccccc2c1=O`: “inactive”. Regarding `O=C(Cn1sc2ccccc2c1=O)Nc1ccc(Br)cc1`, the inhibition is 33.8% (active).
